Measurements gathered from unrelated publications.
Each line is one published result; the experiments were not run side by side.
Target: Testis-specific serine/threonine-protein kinase 1 (TSSK1B, Homo sapiens, UniProt Q9BXA7)
Sequence (Q9BXA7 1-367, as in one of the studies): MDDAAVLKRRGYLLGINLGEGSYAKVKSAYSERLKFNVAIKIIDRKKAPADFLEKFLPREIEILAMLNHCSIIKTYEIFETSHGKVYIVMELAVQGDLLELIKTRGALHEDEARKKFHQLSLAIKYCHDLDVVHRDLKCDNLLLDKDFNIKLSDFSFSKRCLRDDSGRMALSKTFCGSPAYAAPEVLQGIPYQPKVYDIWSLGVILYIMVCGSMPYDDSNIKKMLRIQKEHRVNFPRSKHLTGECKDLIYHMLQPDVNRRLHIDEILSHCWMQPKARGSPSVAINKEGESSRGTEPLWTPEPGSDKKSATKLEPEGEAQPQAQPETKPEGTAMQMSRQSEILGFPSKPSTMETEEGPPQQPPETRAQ

Compound | assay | setting | quantity | result
Nc1ncnc2occ(-c3ccc(NC(=O)Nc4cc(C(F)(F)F)ccc4F)cc3)c12 | cell-free assay, inhibitor | 20 µM | remaining signal | 52%
CNC(=O)c1cc(Oc2ccc(NC(=O)Nc3ccc(Cl)c(C(F)(F)F)c3)cc2)ccn1 | enzyme activity, inhibitor | 10 µM | inhibition | 2%
COc1cc(-c2cn(C3CCc4c(F)cccc4N(CC(F)(F)F)C3=O)nn2)ccc1-n1cnc(C)c1 (centres unmarked) | cell-free assay, competition with immobilised ligand | 1 µM | remaining binding | 100%
Cc1ccc(NC(=O)c2ccc(C)c(C(F)(F)F)c2)cc1C#Cc1nn(C2CCC(O)CC2)c2ncnc(N)c12 (centres unmarked) | cell-free assay | 10 µM | remaining signal | 100%
Cc1ccc(C(=O)Nc2ccc(CN3CCN(C)CC3)c(C(F)(F)F)c2)cc1C#Cc1cnc2cccnn12 | enzyme activity, inhibitor | 23.5 nM | remaining activity | 83%
Cc1sc(C(=O)NC2COC2)cc1-n1cc(NC(=O)Nc2c(F)cccc2Cl)cn1 | enzyme activity, inhibitor | 10 µM | remaining activity | 103%
Cc1ccc(Nc2nccc(N(C)c3ccc4c(C)n(C)nc4c3)n2)cc1S(N)(=O)=O | enzyme activity, inhibitor | 0.3 µM | inhibition | -1%
O=C1NC(=O)c2cc(Nc3ccc(F)cc3)c(Nc3ccc(F)cc3)cc21 | cell-free assay | 0.5 µM | remaining signal | 90.2%
O=C(Nc1cccnn1)N1CC(C/C=C/c2cncc(Oc3ccc(C(F)(F)F)cn3)n2)C1 | cell-free assay, competition with immobilised ligand | 1 µM | remaining binding | 100%
O=C(Nc1cnn(-c2csc(C(=O)NC3COC3)c2)c1)Nc1ccccc1Cl | enzyme activity, inhibitor | 5 µM | remaining activity | 102%
Cc1cc(NC(=O)c2cccc3cc(-c4cccc5[nH]nc(N)c45)ccc23)ccc1F | enzyme activity, inhibitor | 0.1 µM | activity vs control | 86%
COc1cc(Nc2cnc(C#N)c(O[C@H](C)CN(C)C)n2)ncc1-c1cnn(C)c1 | enzyme activity, inhibitor, radiometric | 1 µM | remaining activity | 72%
CCN(CC)CCNC(=O)c1c(C)[nH]c(/C=C2\C(=O)Nc3ccc(F)cc32)c1C | enzyme activity, inhibitor | 0.3 µM | inhibition | -1%
O=S(=O)(NC1CCC(c2cc(F)ccc2F)(S(=O)(=O)c2ccc(Cl)cc2)CC1)C(F)(F)F (centres unmarked) | cell-free assay, competition with immobilised ligand | 1 µM | remaining binding | 100%
N#CCCc1ccc2c(c1)-c1[nH]c3ccc([N+](=O)[O-])cc3c1CC(=O)N2 | cell-free assay | 0.5 µM | remaining signal | 59.2%
CC(=O)C1=C(C)N(c2cccc(C(F)(F)F)c2)C(=O)N[C@@H]1c1ccc(C#N)nc1 | cell-free assay, competition with immobilised ligand | 1 µM | remaining binding | 100%
CC(C)(C)c1nc2c(s1)c1nc(N)ncc1c1ccc(NS(=O)(=O)c3c(F)cccc3F)c(F)c12 | enzyme activity, inhibitor, radiometric | 1 µM | remaining activity | 88%
CN(C)C(=O)Cn1cc(-c2nc(C3(c4ccc(-c5cnc(N)nc5)cc4)CC3)no2)cn1 | cell-free assay, competition with immobilised ligand | 1 µM | remaining binding | 100%
CN(C)C1CCN(CC#Cc2nn(C3CCCC3)c3nc(NCc4ccccc4)ncc23)C1 (centres unmarked) | enzyme activity, inhibitor, FRET | 0.1 µM | inhibition | 4%
CNC(=O)c1ccc(Nc2ncc(C(F)(F)F)c(NCc3nccnc3N(C)S(C)(=O)=O)n2)cc1 | cell-free assay, competition with immobilised ligand | 0.1 µM | remaining binding | 64%
CN1CC(Oc2cnc(C#N)cc2-c2ccn3nc(NC(=O)C4CC4)cc3c2)C1 | enzyme activity, inhibitor | 1 µM | inhibition | 9%
Cc1nc(N2CC[C@@H](O)C2)ncc1-c1cc(C(F)(F)F)cc2[nH]ncc12 | binding, competition with immobilised ligand | 1 µM | remaining binding | 98%
COc1cc2ncnc(Nc3ccc(Oc4ccccc4)c(C)c3C)c2cc1OC | enzyme activity, inhibitor | 1 µM | inhibition | 4%
